Data published in paper PMC8848307 (Journal of medicinal chemistry, 2019).
Where two headings read alike, the source gives them in different places.

Key:
other STAT proteins = settings: cited from earlier work
STAT3 protein [1] = target: T1, STAT3 protein (Homo sapiens, UniProt P40763); experiment: Western blotting of STAT3 degradation in Molm-16 cells; assay type: cell-based
STAT3 protein [2] = target: STAT3 protein (Mus musculus, UniProt P42227); experiment: Pharmacodynamics in native mouse spleen tissue; assay type: in vivo; settings: single intravenous dose, 25 mg/kg, CD-1 mice
Sequence of STAT3 protein (Mus musculus, UniProt P42227) (P42227 whole entry): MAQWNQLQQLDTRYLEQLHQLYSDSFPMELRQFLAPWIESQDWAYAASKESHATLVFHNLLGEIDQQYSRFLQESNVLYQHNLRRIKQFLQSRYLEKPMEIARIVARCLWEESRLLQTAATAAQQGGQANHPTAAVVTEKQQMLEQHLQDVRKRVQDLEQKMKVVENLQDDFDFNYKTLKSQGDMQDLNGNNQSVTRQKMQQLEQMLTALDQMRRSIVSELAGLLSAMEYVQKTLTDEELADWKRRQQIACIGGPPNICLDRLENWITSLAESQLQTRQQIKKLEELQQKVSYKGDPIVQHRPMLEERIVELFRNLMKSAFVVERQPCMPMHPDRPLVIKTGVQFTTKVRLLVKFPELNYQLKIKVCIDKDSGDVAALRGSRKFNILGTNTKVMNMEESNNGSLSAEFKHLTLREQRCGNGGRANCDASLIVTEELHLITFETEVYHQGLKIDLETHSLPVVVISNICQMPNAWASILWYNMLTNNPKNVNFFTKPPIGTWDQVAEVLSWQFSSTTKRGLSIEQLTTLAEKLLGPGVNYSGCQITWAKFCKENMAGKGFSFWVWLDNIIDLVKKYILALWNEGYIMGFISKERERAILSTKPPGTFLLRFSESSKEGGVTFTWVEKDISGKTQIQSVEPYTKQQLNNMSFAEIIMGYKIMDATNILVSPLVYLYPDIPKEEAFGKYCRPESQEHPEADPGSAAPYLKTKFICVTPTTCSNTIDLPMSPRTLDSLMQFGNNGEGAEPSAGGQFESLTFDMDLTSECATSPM
Method in brief: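 Female CD-1 mice received a single intravenous dose of test compound or vehicle (10% PEG400 + 90% PBS). Mice were euthanized at set time points and spleens harvested. Native spleen lysates were immunoblotted for STAT3.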

[3] = tested on: STAT1, STAT2, STAT4, STAT5A/B, and STAT6 proteins; experiment: Western blotting analysis of other STAT proteins in Molm-16 and SU-DHL-1 cells; assay type: cell-based; settings: for effect on the levels of any STAT protein: 10 μM, Molm-16 4 h, SU-DHL-1 18 h
Method in brief: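 Molm-16 cells were treated for 4 h and SU-DHL-1 cells for 18 h, with test compound at 0.01–10 μM and control compounds at 10 μM. Cells were lysed and run on SDS–PAGE, then transferred to PVDF and blocked 1 h in 5% blocker in TBST. Blots were probed with primary then secondary antibodies against STAT family members and developed by chemiluminescence.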

Molm-16 xenograft tumor [4] = settings: 100 mg/kg weekly dosing; cited from earlier work
STAT3 protein [5] = target: T1, STAT3 protein; experiment: Pharmacodynamics in Molm-16 xenograft tumor tissue; assay type: in vivo, SCID mice
Method in brief: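 Molm-16 subcutaneous xenografts were grown in CB.17 SCID mice (3 × 10^6 cells in 5 mg/mL Matrigel). Mice received a single intravenous dose of test compound or vehicle (10% PEG400 + 90% PBS). Animals were euthanized at set time points, including 1 h and 72 h. Tumor lysates were immunoblotted for total STAT3 and pSTAT3Y705.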

Molm-16 xenograft tumor [6] = experiment: Antitumor efficacy in the Molm-16 xenograft model; assay type: in vivo, SCID mice
Method in brief: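 Molm-16 cells (3 × 10^6) injected subcutaneously in 5 mg/mL Matrigel into CB.17 SCID mice. At an average tumor volume of 150 mm3, mice were randomized and dosed intravenously at 25 or 50 mg/kg three times weekly, or at 50 mg/kg once weekly, for 3 weeks. Vehicle was 10% PEG400 + 90% PBS. Tumors and body weight were measured 2–3 times weekly, with volume = (length × width2)/2.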

Molm-16 cell line = experiment: Cell growth assay; assay type: cell-based; settings: Molm-16, ratio of IC50
SU-DHL-1 cell line = experiment: Cell growth assay; assay type: cell-based; settings: SU-DHL-1, up to 10 μM
STAT3 protein [7] = target: T1, STAT3 protein; experiment: Western blotting of STAT3 degradation in SU-DHL-1 cells; assay type: cell-based; settings: SU-DHL-1, concentrations up to 10 μM
[8] = 25 or 50 mg/kg three times per week

T1 sequence (P40763 whole entry): as the sequence (P42227 whole entry) above, with D760E counted along it

SMILES: NC(=O)CC[C@H](NC(=O)[C@@H]1CC[C@@H]2CCN(C(=O)CCCCCC#Cc3cccc4c3CN(C3CCC(=O)NC3=O)C4=O)C[C@H](NC(=O)c3cc4cc(C(F)(F)P(=O)(O)O)ccc4[nH]3)C(=O)N21)C(=O)NC(c1ccccc1)c1ccccc1 (stereo partly drawn) [SD-36, ((2-(((5S,8S,10aR)-8-(((S)-5-Amino-1-(benzhydrylamino)-1,5-dioxopentan-2-yl)carbamoyl)-3-(8-(2-(2,6-dioxopiperidin-3-yl)-1-oxoisoindolin-4-yl)oct-7-ynoyl)-6-oxodecahydropyrrolo-[1,2-a][1,5]diazocin-5-yl)carbamoyl)-1H-indol-5-yl)-difluoromethyl)phosphonic Acid]
- affinity to other STAT proteins tested (other STAT proteins): much weaker affinity
- concentration very effective in reducing the level of STAT3 protein (STAT3 protein [1]; Western blot, Molm-16 and SU-DHL-1 cells): ≥ 0.1 µM
- persistence of STAT3 reduction in spleen (STAT3 protein [2]): more than 48 h
- reducing STAT3 protein in native mouse spleen tissue (STAT3 protein [2]): very effective
- selectivity for degradation of STAT3 over other STAT members ([3]; Molm-16 and SU-DHL-1 cell lines): > 100 fold
- effect on STAT1, STAT2, STAT4, STAT5A/B, and STAT6 proteins ([3]; Molm-16 and SU-DHL-1 cell lines, up to 10 μM): little or no effect
- tumor response (Molm-16 xenograft tumor [4]): complete tumor regression
- persistence of STAT3 elimination in tumor tissue (STAT3 protein [5]; single dose): > 3 days
- reduction of total STAT3 and pSTAT3^Y705 proteins in xenograft tumor tissue (STAT3 protein [5]; single dose 50 mg/kg, after 1 h): > 95%
- tumor response (Molm-16 xenograft tumor [6]; 50 mg/kg once weekly for 3 weeks): very effective in inhibition of tumor growth
- duration of dosing after which complete tumor regression was achieved (Molm-16 xenograft tumor [6]; [8]): 2 weeks
- persistence of complete tumor regression after termination of the treatment (Molm-16 xenograft tumor [6]; [8]): more than 2 weeks
- tumor response (Molm-16 xenograft tumor [6]; 25 or 50 mg/kg three times per week for 3 weeks intravenously): complete tumor regression
- weight loss or other signs of toxicity (Molm-16 xenograft tumor [6]; efficacy experiment, Molm-16 xenograft mice): no weight loss or other signs of toxicity

SMILES: CN1C(=O)CCC(N2Cc3c(C#CCCCCCC(=O)N4CC[C@H]5CC[C@@H](C(=O)N[C@@H](CCC(N)=O)C(=O)NC(c6ccccc6)c6ccccc6)N5C(=O)[C@@H](NC(=O)c5cc6cc(C(F)(F)P(=O)(O)O)ccc6[nH]5)C4)cccc3C2=O)C1=O (stereo partly drawn) [SD-36Me, ((2-(((5S,8S,10aR)-8-(((S)-5-Amino-1-(benzhydrylamino)-1,5-dioxopentan-2-yl)carbamoyl)-3-(8-(2-(1-methyl-2,6-dioxopi-peridin-3-yl)-1-oxoisoindolin-4-yl)oct-7-ynoyl)-6-oxodecahydropyrrolo[1,2-a][1,5]diazocin-5-yl)carbamoyl)-1H-indol-5-yl)difluoromethyl)phosphonic Acid]
- degradation of total STAT3 and pSTAT3^Y705 proteins (STAT3 protein [1]; Molm-16, concentrations up to 10 μM): completely ineffective
- times less potent than SD-36 in cell growth inhibition (Molm-16 cell line): 400 times
- effect on the levels of any STAT protein [3]: no effect
- effect on cell viability (SU-DHL-1 cell line): no effect
- effect on the levels of STAT3 and pSTAT3^Y705 (STAT3 protein [7]): no effect

SMILES: CC(=O)N1CC[C@H]2CC[C@@H](C(=O)N[C@@H](CCC(N)=O)C(=O)NC(c3ccccc3)c3ccccc3)N2C(=O)[C@@H](NC(=O)c2cc3cc(C(F)(F)P(=O)(O)O)ccc3[nH]2)C1 [SI-109, ((2-(((5S,8S,10aR)-3-Acetyl-8-(((S)-5-amino-1-(benzhydrylamino)-1,5-dioxopentan-2-yl)carbamoyl)-6-oxodecahydropyrrolo[1,2-a][1,5]diazocin-5-yl)carbamoyl)-1H-indol-5-yl)difluoromethyl)phosphonic Acid]
- effect on the level of total STAT3 protein (STAT3 protein [1]; Molm-16, 4 h, concentrations up to 1 μM): no effect
- effect on the level of pSTAT3^Y705 protein (STAT3 protein [1]; Molm-16, 4 h, up to / at 1 μM): only modestly decreases
- effect on the levels of any STAT protein [3]: no effect
- effect on cell viability (SU-DHL-1 cell line): no effect
- effect on the levels of STAT3 and pSTAT3^Y705 (STAT3 protein [7]): no effect
